Measured values as given in paper PMC10043961 (Biomedicine & Pharmacotherapy, 2023).
Where “and” joins values, the source holds several entries; their conditions need not be identical. Identical values can stand only once. Entries after “also recorded” stand apart in the source; their conditions may differ. Like-named read-outs stand apart in the source and are kept apart here.

Experiments:
[1] = tested on: SARS-CoV-2 (USA-WA1/2020); format: cell-based
[2] = tested on: purine synthesis pathway in Vero E6 cells; assay: Metabolomic analysis of Vero E6 cells, purine synthesis pathway; format: cell-based; conditions: Vero E6, 1 and 5 µM
Procedure, shortened: (§1)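 Vero E6 cells at 80% confluence were treated for 24 h with test compound (1, 5 or 10 µM) in regular culture medium, with DMSO as vehicle. Cells were washed with ice-cold PBS and scraped into ice-cold 80% methanol for LC-MS metabolomics. Metabolites were matched to an in-house database (10 ppm mass, 0.5 min retention time tolerance), and peak integration was manually curated.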

[3] = tested on: Vero E6 cells; conditions: Vero E6, 1–10 µM, 24 h
[4] = tested on: SARS-CoV-2 double-stranded RNA; format: cell-based
[5] = tested on: SARS-CoV-2 (USA-WA1/2020); assay: microbe, parasite or virus in culture; format: cell-based; conditions: for EC50: Severe acute respiratory syndrome coronavirus 2, Huh7.5, read-out: EC50(µM) (R^2); for IC50: Severe acute respiratory syndrome coronavirus 2, Huh7.5, read-out: IC50, inhibitory viral replication concentration at 50%
[6] = data from DrugBank ref 49; cited from earlier work
[7] = tested on: SARS-CoV-2 viral clearance; conditions: patients hospitalized with COVID-19 ref 62; cited from earlier work
[8] = in vitro; conditions: human
[9] = tested on: ecto-5′-nucleotidase (NT5E) or (CD73); assay: Western blot of NT5E; format: cell-based
Procedure, shortened: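 Vehicle- and test compound-treated cells were lysed in RIPA buffer with protease inhibitors, and protein was measured by BCA in triplicate. Lysates were separated by SDS-PAGE and transferred to nitrocellulose. Membranes were blocked in 5% skim milk/TBS and probed with anti-NT5E/CD73 primary antibody.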

[10] = tested on: SARS-CoV-2 double-stranded RNA; format: cell-based; remark: listed apart in the source
[11] = tested on: SARS-CoV-2; assay: microbe, parasite or virus in culture; format: cell-based; conditions: Severe acute respiratory syndrome coronavirus 2, Vero
[12] = molecular target: T1, SARS-CoV-2 Mpro (Severe acute respiratory syndrome coronavirus 2, UniProt P0DTD1); assay: biochemical; conditions: for IC50: IC50 against Mpro activity
[13] = tested on: Vero E6 cells; conditions: for Drug-induced toxicity, LDH release (in words): Vero E6, 24 h; for Effect on cellular ATP levels (in words): Vero E6, Cell Titer Glo
[14] = cited from earlier work
[15] = Mouse pharmacokinetics: plasma and epithelial lining fluid; format: in vivo, mice
Procedure, shortened: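 Female 6-week-old CD1 mice were dosed PO once daily for 7 days. […] Plasma and BAL were assayed by LC-MS/MS against spiked standard curves. ELF levels came from urea normalization (VELF = VBAL × UreaBAL/Ureaplasma). Free drug was calculated as total × fraction unbound from rapid equilibrium dialysis.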

[16] = tested on: pyrimidine synthesis (DHODH) in Vero E6 cells; assay: Metabolomic analysis of Vero E6 cells, de novo pyrimidine synthesis; format: cell-based; conditions: 24 h; for Pyrimidine synthesis, UMP levels (in words): Vero E6, 10 µM
Procedure, shortened: as §1

[17] = tested on: SARS-CoV-2; format: cell-based
[18] = molecular target: T1, SARS-CoV-2 Mpro; format: binding
[19] = read-out: Inhibition of Mpro activity
[20] = mice, 10 mg/kg PO daily for 7 days, 10 mg/kg

O=C1C(O)=C([C@H]2CC[C@H](c3ccc(Cl)cc3)CC2)C(=O)c2ccccc21 [Atovaquone]
Antiviral effect on SARS-CoV-2 replication (in words) [1]: dose-dependent inhibition | Free guanosine, inosine and adenosine levels (in words) [2]: downregulation of adenosine, guanosine, and inosine levels | Free guanosine, inosine and adenosine levels (in words) ([2]; listed as atovaquone): significant depletion | Phospholipidosis, NBD-PE (in words) [3]: did not show phospholipidosis | dsRNA staining compared to DMSO-treated control cells [4]: striking reduction in dsRNA staining | EC50 [5]: 6.2 µM | IC50 [5]: 6.8 µM | Protein bound [6]: > 99.9% | primary endpoint: effect on SARS-CoV-2 viral clearance compared with placebo [7]: did not meet the primary endpoint | CC50 [8]: > 100 µM | NT5E protein expression, quantification (in words) ([9]; 5 µM): significant decrease | NT5E expression (in words) ([9]; atovaquone treated cells): significantly downregulated | dsRNA staining compared to DMSO-treated control cells [10]: striking reduction in dsRNA staining | IC50 [11]: 0.02 µM | inhibition at 50 µM ([12]; read-out: Inhibitory effect on Mpro activity): ~35% | Drug-induced toxicity, LDH release (in words) [13]: did not elicit substantial LDH release | serum levels [14]: > 40 µM | Cmax in mice compared to BID dosing in HIV infected volunteers ([15]; mice 20 mg/kg PO daily for 7 days versus human values of ref 57): 2–5 fold | peak total plasma concentration ([15]; mice, 20 mg/kg PO daily for 7 days): 100 µg/mL | peak free epithelial lining fluid (ELF) concentration ([15]; mice, 20 mg/kg PO daily for 7 days, urea normalized, 20 mg/kg): 70 nM | peak free plasma level ([15]; mice, 20 mg/kg PO daily for 7 days, 20 mg/kg): ~44 nM | half-life ([15]; mouse, in vivo): 18 to 38 h | Pyrimidine synthesis, UMP levels versus orotate and dihydroorotate (in words) ([16]; Vero E6, 1 µM and 5 µM): does not inhibit pyrimidine synthesis | Pyrimidine synthesis, UMP levels (in words) [16]: significant depletion in UMP levels | Pyrimidine synthesis, UMP levels (in words) ([16]; listed as atovaquone): significant inhibition in pyrimidine synthesis | Viral replication in the presence of uridine (in words) [17]: significant inhibition for viral replication regardless the uridine concentration

COc1ccccc1Oc1c(NS(=O)(=O)c2ccc(C(C)(C)C)cc2)nc(-c2ncccn2)nc1OCCO [Bosentan]
Antiviral effect on SARS-CoV-2 replication (in words) [1]: modest dose-dependent antiviral effects | Drug-induced toxicity, LDH release (in words) [13]: minimal impact | Effect on cellular ATP levels (in words) [13]: minimal impact

COc1cccc2c1C(=O)c1c(O)c3c(c(O)c1C2=O)C[C@@](O)(C(C)=O)C[C@@H]3O[C@H]1C[C@H](N)[C@H](O)[C@H](C)O1 [Daunorubicin]
Antiviral effect on SARS-CoV-2 replication (in words) [1]: dose-dependent inhibition | Drug-induced toxicity, LDH release (in words) [13]: toxic to cells at high doses

CCCCc1oc2ccc(NS(C)(=O)=O)cc2c1C(=O)c1ccc(OCCCN(CCCC)CCCC)cc1 [Dronedarone]
Antiviral effect on SARS-CoV-2 replication (in words) [1]: dose-dependent inhibition | EC50 [5]: 0.38 µM | IC50 [5]: 0.38 µM | CC50 [8]: 20.2 µM | Inhibition of Mpro activity (in words) [12]: significant inhibition | IC50 [12]: 18 µM | inhibition at 50 µM [12, 19]: 50% | Drug-induced toxicity, LDH release (in words) [13]: particularly toxic at IC50 concentrations

CCN(CC)C(=O)/C(C#N)=C/c1cc(O)c(O)c([N+](=O)[O-])c1 [Entacapone]
Antiviral effect on SARS-CoV-2 replication (in words) [1]: did not elicit a reproducible antiviral effect | Mpro covalently modified [18]: 15–20% | Inhibition of Mpro activity (in words) [12]: significant inhibition | IC50 [12]: 9 µM and 9.04 µM | inhibition at 50 µM [12, 19]: 50%

COC(=O)Nc1nc2ccc(C(=O)c3ccccc3)cc2[nH]1 [Mebendazole]
Antiviral effect on SARS-CoV-2 replication (in words) [1]: dose-dependent inhibition | Antiviral activity in Huh7.5 cells (in words) [5]: lacks strong inhibitory activity; also recorded: less effective | CC50 [8]: > 100 µM | Inhibition of Mpro activity (in words) [12]: significant inhibition | IC50 [12]: 19 µM and 19.9 µM | Drug-induced toxicity, LDH release (in words) [13]: absence of overt toxicity | peak plasma levels of patients ([14]; patients receiving 10 mg/kg every 6 h (total 40 mg/kg/day) ref 60): 0.3 to 1.69 µM | time of maximum total plasma concentration after the last dose ([15]; mice, 10 mg/kg PO daily for 7 days): ≤ 90 min | maximum total plasma concentration [15, 20]: 697.67 ng/mL and 2.36 µM | peak free drug level in ELF [15, 20]: ~550 ng/mL and ~1.8 µM

O=C1c2c(O)ccc(O)c2C(=O)c2c(NCCNCCO)ccc(NCCNCCO)c21 [Mitoxantrone]
Antiviral effect on SARS-CoV-2 replication (in words) [1]: dose-dependent inhibition | Drug-induced toxicity, LDH release (in words) [13]: did not elicit substantial LDH release

C[C@@H]1O[C@@H](O[C@H]2C[C@@H](O)[C@]3(CO)[C@H]4[C@H](O)C[C@]5(C)[C@@H](C6=CC(=O)OC6)CC[C@]5(O)[C@@H]4CC[C@]3(O)C2)[C@H](O)[C@H](O)[C@H]1O [Ouabain]
Antiviral effect on SARS-CoV-2 replication (in words) [1]: dose-dependent inhibition | IC50 against SARS-CoV-2 (in words) [1]: low nanomolar range | EC50 [5]: 0.07 µM | IC50 [5]: 0.075 µM | CC50 [8]: > 100 µM | Drug-induced toxicity, LDH release (in words) [13]: absence of overt toxicity

C=C[C@H]1C[N@@]2CC[C@H]1C[C@@H]2[C@@H](O)c1ccnc2ccc(OC)cc12 [Quinidine]
Antiviral effect on SARS-CoV-2 replication (in words) [1]: modest dose-dependent antiviral effects | Drug-induced toxicity, LDH release (in words) [13]: minimal impact | Effect on cellular ATP levels (in words) [13]: minimal impact

COc1cccc(-c2ccc(NC(=O)C3=C(C(=O)O)CCC3)c(F)c2)c1 [vidofludimus]
Viral replication in the presence of uridine (in words) [17]: inhibitory activity was reversed with addition of uridine; also recorded: activity changed based on the uridine addition
